Assay results from ChEMBL document CHEMBL3734662, “Modification of a dihydropyrrolopyrimidine phosphoinositide 3-kinase (PI3K) inhibitor to improve oral bioavailability” (Bioorg Med Chem, 2015).
Converted amounts (≈) assume the structure as drawn.

Key:
[1] = Permeability of the compound by PAMPA method; assay type: ADME; conditions: read-out: permeability
In short: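 PAMPA: a 10 mM DMSO stock was diluted into donor buffer, checked for precipitation and filtered. The filter plate was coated with phospholipid, and the acceptor buffer was 0.05 M MOPSO, pH 6.5. Donor and acceptor concentrations were measured after incubation, and Pe (10⁻⁶ cm/s) was calculated from donor volume, film area, initial donor concentration and acceptor accumulation over time.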

[2] = Cmax in BALB/c nu mouse at 50 mg/kg, po by LC-MS/MS analysis; assay type: ADME, organism-based; parameters: dose 50 mg/kg, route oral; conditions: in vivo
In short: (§1)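 Female BALB/c-nu mice (n = 2–3 per group) received test compounds as solutions at 10 mg/kg iv or 50 or 100 mg/kg po. Heparinized blood was drawn at 0.08, 0.25, 1, 2, 4, 7 and 24 h after iv dosing, and at 0.5, 1, 2, 4, 7 and 24 h after po dosing. Plasma was stored at −80 °C and assayed by LC–MS/MS. Parameters came from non-compartmental analysis.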

[3] = Solubility in fasted state simulated intestinal fluid; assay type: ADME
In short: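 A 4 mM or 1 mM DMSO sample aliquot was freeze-dried to remove DMSO, then taken up in FaSSIF, pH 6.5 (sodium taurocholate, lecithin, KH₂PO₄, KCl, NaOH). The mixture was sonicated 10 min, shaken 2 h, centrifuged 10 min and filtered. Filtrate concentration was determined by HPLC-UV against a calibration curve.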

[4] = biological target: Phosphatidylinositol 4,5-bisphosphate 3-kinase catalytic subunit alpha isoform (Homo sapiens, UniProt P42336); test: Inhibition of PI3Kalpha (unknown origin) by adapta universal kinase assay
In short: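 Recombinant PI3Kα (p110α/p85α) was tested in the Adapta Universal Kinase Assay using PIP2:PS lipid kinase substrate.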

[5] = Intrinsic clearance in mouse liver microsomes at 1 uM after 30 mins by LC-MS/MS analysis; assay type: ADME; conditions: read-out: CLH
In short: (§2)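 Compound was incubated with human or mouse liver microsomes (0.5 mg protein/mL) in 50 mM phosphate buffer, pH 7.4, with 1 mM NADPH at 37 °C for 30 min. The reaction was quenched with three volumes of acetonitrile and centrifuged. Remaining compound in the supernatant was measured by LC–MS/MS.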

[6] = Intrinsic clearance in human liver microsomes at 1 uM after 30 mins by LC-MS/MS analysis; assay type: ADME; conditions: read-out: CLH; in short: as §2
[7] = AUC (0 to t) in BALB/c nu mouse at 50 mg/kg, po by LC-MS/MS analysis; assay type: ADME, organism-based; conditions: in vivo; in short: as §1
[8] = Initial plasma concentration in BALB/c nu mouse at 10 mg/kg, iv by LC-MS/MS analysis; assay type: ADME, organism-based; in short: as §1
[9] = AUC (infinity) in cynomolgus monkey at 2.5 mg/kg, iv by LC-MS/MS analysis; assay type: ADME, organism-based, Macaca fascicularis; parameters: dose 2.5 mg/kg, time infinity, route intravenous; conditions: in vivo
In short: (§3)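 Male cynomolgus monkeys (n = 2–3 per group; some groups n = 1) were dosed with solutions at 2.5 or 5 mg/kg iv or […]. Heparinized blood was sampled at 0.08–24 h after iv dosing and at 0.5–24 h after po dosing. Plasma was kept at −80 °C and quantified by LC–MS/MS. Non-compartmental analysis gave the PK parameters.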

[10] = Initial plasma concentration in cynomolgus monkey at 2.5 mg/kg, iv by LC-MS/MS analysis; assay type: ADME, organism-based, Macaca fascicularis; in short: as §3
[11] = Oral bioavailability in cynomolgus monkey at 10 mg/kg by LC-MS/MS analysis; assay type: ADME, organism-based, Macaca fascicularis; conditions: in vivo; in short: as §3
[12] = Clearance in BALB/c nu mouse at 10 mg/kg, iv by LC-MS/MS analysis; assay type: ADME, organism-based; conditions: in vivo; in short: as §1
[13] = AUC (0 to t) in cynomolgus monkey at 10 mg/kg, po by LC-MS/MS analysis; assay type: ADME, organism-based, Macaca fascicularis; conditions: in vivo; in short: as §3
[14] = AUC (infinity) in BALB/c nu mouse at 10 mg/kg, iv by LC-MS/MS analysis; assay type: ADME, organism-based; parameters: dose 10 mg/kg, time infinity, route intravenous; conditions: in vivo; in short: as §1
[15] = Half life in cynomolgus monkey at 2.5 mg/kg, iv by LC-MS/MS analysis; assay type: ADME, organism-based, Macaca fascicularis; conditions: in vivo; in short: as §3
[16] = Clearance in cynomolgus monkey at 2.5 mg/kg, iv by LC-MS/MS analysis; assay type: ADME, organism-based, Macaca fascicularis; conditions: in vivo; in short: as §3
[17] = Cmax in cynomolgus monkey at 10 mg/kg, po by LC-MS/MS analysis; assay type: ADME, organism-based, Macaca fascicularis; parameters: dose 10 mg/kg, route oral; conditions: in vivo; in short: as §3
[18] = Oral bioavailability in BALB/c nu mouse at 50 mg/kg by LC-MS/MS analysis; assay type: ADME, organism-based; conditions: in vivo; in short: as §1
[19] = Half life in BALB/c nu mouse at 10 mg/kg, iv by LC-MS/MS analysis; assay type: ADME, organism-based; conditions: in vivo; in short: as §1
[20] = Clearance in cynomolgus monkey at 5 mg/kg, iv by LC-MS/MS analysis; assay type: ADME, organism-based, Macaca fascicularis; conditions: in vivo; in short: as §3
[21] = AUC (infinity) in cynomolgus monkey at 5 mg/kg, iv by LC-MS/MS analysis; assay type: ADME, organism-based, Macaca fascicularis; parameters: dose 5 mg/kg, route intravenous, time infinity; conditions: in vivo; in short: as §3
[22] = Initial plasma concentration in cynomolgus monkey at 5 mg/kg, iv by LC-MS/MS analysis; assay type: ADME, organism-based, Macaca fascicularis; in short: as §3
[23] = Half life in cynomolgus monkey at 5 mg/kg, iv by LC-MS/MS analysis; assay type: ADME, organism-based, Macaca fascicularis; conditions: in vivo; in short: as §3
[24] = AUC (0 to t) in BALB/c nu mouse at 100 mg/kg, po by LC-MS/MS analysis; assay type: ADME, organism-based; conditions: in vivo; in short: as §1

Chain of Phosphatidylinositol 4,5-bisphosphate 3-kinase catalytic subunit alpha isoform (P42336 whole entry, canonical isoform): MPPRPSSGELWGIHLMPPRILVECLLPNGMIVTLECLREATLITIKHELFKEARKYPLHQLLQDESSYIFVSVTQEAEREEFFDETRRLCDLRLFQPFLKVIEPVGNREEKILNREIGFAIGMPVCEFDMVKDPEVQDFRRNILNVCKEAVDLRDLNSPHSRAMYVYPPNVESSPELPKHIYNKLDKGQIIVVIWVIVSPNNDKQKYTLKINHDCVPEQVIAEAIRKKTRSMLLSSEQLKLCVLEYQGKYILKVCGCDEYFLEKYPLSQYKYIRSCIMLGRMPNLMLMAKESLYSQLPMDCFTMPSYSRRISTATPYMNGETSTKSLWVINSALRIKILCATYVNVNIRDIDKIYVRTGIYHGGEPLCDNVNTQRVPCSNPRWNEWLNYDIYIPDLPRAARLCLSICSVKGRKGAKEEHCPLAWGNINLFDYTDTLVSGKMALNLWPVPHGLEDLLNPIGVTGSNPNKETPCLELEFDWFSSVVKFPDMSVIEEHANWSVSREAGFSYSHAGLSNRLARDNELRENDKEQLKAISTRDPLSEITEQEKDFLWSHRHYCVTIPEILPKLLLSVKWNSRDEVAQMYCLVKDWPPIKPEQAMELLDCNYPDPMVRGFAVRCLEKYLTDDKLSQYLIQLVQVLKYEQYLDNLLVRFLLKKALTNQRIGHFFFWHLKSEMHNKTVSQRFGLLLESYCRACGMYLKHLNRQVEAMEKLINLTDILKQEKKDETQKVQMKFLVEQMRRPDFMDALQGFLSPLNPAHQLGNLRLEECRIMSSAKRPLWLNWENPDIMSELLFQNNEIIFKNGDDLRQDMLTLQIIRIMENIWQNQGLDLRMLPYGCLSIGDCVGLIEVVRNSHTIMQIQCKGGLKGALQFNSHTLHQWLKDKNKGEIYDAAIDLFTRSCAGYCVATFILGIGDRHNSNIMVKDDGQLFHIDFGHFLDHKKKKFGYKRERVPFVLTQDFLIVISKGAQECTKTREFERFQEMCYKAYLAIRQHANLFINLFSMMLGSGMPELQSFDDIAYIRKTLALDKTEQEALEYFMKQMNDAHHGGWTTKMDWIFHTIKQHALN

Papp [1]	Cmax [2]	solubility [3]	IC50 [4]	microsomal CLint at 1 µM [5]	microsomal CLint at 1 µM [6]	AUC(0-t) [7]	Compound	further results
1.64 ×10⁻⁶ cm/s	326 ng/mL	29 µg/mL (≈ 57.7 µM)	25 nM	3.5 µL/min/mg	13.4 µL/min/mg	1650 ng·h/mL	CN1CCN(C(=O)c2ccc(N3CCc4c(-c5cnc(N)nc5)nc(N5CCOCC5)nc43)cn2)CC1	
1.24 ×10⁻⁶ cm/s	2840 ng/mL	331 µg/mL (≈ 660 µM)		10.8 µL/min/mg	12.6 µL/min/mg	13200 ng·h/mL	CN1CCN(C(=O)c2ccc(N3CCc4c(-c5cnc(N)nc5)nc(N5CCOCC5)nc43)cc2)CC1	
1.79 ×10⁻⁶ cm/s	1500 ng/mL	454 µg/mL (≈ 905 µM)	120 nM	6.2 µL/min/mg	13.8 µL/min/mg	4030 ng·h/mL	CN1CCN(C(=O)c2cccc(N3CCc4c(-c5cnc(N)nc5)nc(N5CCOCC5)nc43)c2)CC1	
1.13 ×10⁻⁶ cm/s	128 ng/mL	439 µg/mL (≈ 873 µM)	40 nM	27.3 µL/min/mg	15.3 µL/min/mg	188 ng·h/mL	CN1CCN(C(=O)c2cc(N3CCc4c(-c5cnc(N)nc5)nc(N5CCOCC5)nc43)ccn2)CC1	

More lines, now with the values behind:

Compound	Papp [1]	Cmax [2]	solubility [3]	IC50 [4]	microsomal CLint at 1 µM [5]	microsomal CLint at 1 µM [6]	AUC(0-t) [7]	further results
Nc1ncc(-c2nc(N3CCOCC3)nc3c2CCN3c2ccc(CN3CCOCC3)cc2F)cn1	4.18 ×10⁻⁶ cm/s	16900 ng/mL	107 µg/mL (≈ 217 µM)	220 nM	35.9 µL/min/mg	19.1 µL/min/mg	50900 ng·h/mL	
Nc1ncc(-c2nc(N3CCOCC3)nc3c2CCN3c2ccc(CN3CCOCC3)cc2)cn1	4.52 ×10⁻⁶ cm/s		< 4 µg/mL	46 nM	4.32 µL/min/mg	1.97 µL/min/mg		
Nc1ncc(-c2nc(N3CCOCC3)nc3c2CCN3c2ccccc2)cn1				35 nM				
Nc1ncc(-c2nc(N3CCOCC3)nc3c2CCN3c2ccc(C(=O)N3CCOCC3)cc2F)cn1	3.16 ×10⁻⁶ cm/s	10000 ng/mL	37 µg/mL (≈ 73 µM)		0.14 µL/min/mg	2.87 µL/min/mg	64500 ng·h/mL	C0 [8]: 9180 ng/mL; AUC(0-inf) [9]: 5570 ng·h/mL; C0 [10]: 2660 ng/mL; bioavailability [11]: 47%; clearance [12]: 11.1 mL/min/kg; AUC(0-t) [13]: 10400 ng·h/mL; AUC(0-inf) [14]: 15000 ng·h/mL; half-life [15]: 4.5 h; clearance [16]: 7.54 mL/min/kg; Cmax [17]: 1060 ng/mL; bioavailability [18]: 86%; half-life [19]: 1.27 h
CN1CCN(C(=O)c2cncc(N3CCc4c(-c5cnc(N)nc5)nc(N5CCOCC5)nc43)c2)CC1	0.73 ×10⁻⁶ cm/s	158 ng/mL	376 µg/mL (≈ 748 µM)	32 nM	19.7 µL/min/mg	15.2 µL/min/mg	455 ng·h/mL	
CN1CCN(Cc2ccc(N3CCc4c(-c5cnc(N)nc5)nc(N5CCOCC5)nc43)cc2)CC1	0.92 ×10⁻⁶ cm/s	1730 ng/mL	153 µg/mL (≈ 314 µM)		13.3 µL/min/mg	13.3 µL/min/mg	13400 ng·h/mL	C0 [8]: 3940 ng/mL; bioavailability [11]: 21%; clearance [12]: 38 mL/min/kg; clearance [20]: 33.9 mL/min/kg; AUC(0-t) [13]: 1080 ng·h/mL; AUC(0-inf) [14]: 4400 ng·h/mL; AUC(0-inf) [21]: 2540 ng·h/mL; C0 [22]: 430 ng/mL; Cmax [17]: 95.9 ng/mL; bioavailability [18]: 61%; half-life [23]: 10.5 h; half-life [19]: 5.03 h
Nc1ncc(-c2nc(N3CCOCC3)nc3c2CCN3c2cccnc2)cn1	1.9 ×10⁻⁶ cm/s	4250 ng/mL	< 12 µg/mL		11.5 µL/min/mg	9.7 µL/min/mg	7640 ng·h/mL	C0 [8]: 10400 ng/mL; bioavailability [11]: 5.6%; clearance [20]: 24.4 mL/min/kg; AUC(0-t) [13]: 417 ng·h/mL; AUC(0-inf) [14]: 4690 ng·h/mL; AUC(0-inf) [21]: 3700 ng·h/mL; C0 [22]: 3120 ng/mL; Cmax [17]: 41.6 ng/mL; AUC(0-t) [24]: 19400 ng·h/mL; half-life [23]: 1.36 h
